# Assay outcomes: PubChem BioAssay, Johns Hopkins Ion Channel Center
# This is a sample that favours compounds with a hit; in the whole collection about 3.1% have one here.
# KCNK9 inh = blocks the human KCNK9 two-pore domain potassium channel | 1.2% of 310,000 active | HEK293 KCNK9, FluxOR thallium flux fluorescence; hits give low values | B-score at 10 µM;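 active = ratio B-score over 3 SD below the library mean, with starting fluorescence within 5 SD of its mean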;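 note: negative B-score means less thallium flux so channel inhibition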
# Target sequence (Q9NPC2 whole entry, looked up, the tested form may be a part): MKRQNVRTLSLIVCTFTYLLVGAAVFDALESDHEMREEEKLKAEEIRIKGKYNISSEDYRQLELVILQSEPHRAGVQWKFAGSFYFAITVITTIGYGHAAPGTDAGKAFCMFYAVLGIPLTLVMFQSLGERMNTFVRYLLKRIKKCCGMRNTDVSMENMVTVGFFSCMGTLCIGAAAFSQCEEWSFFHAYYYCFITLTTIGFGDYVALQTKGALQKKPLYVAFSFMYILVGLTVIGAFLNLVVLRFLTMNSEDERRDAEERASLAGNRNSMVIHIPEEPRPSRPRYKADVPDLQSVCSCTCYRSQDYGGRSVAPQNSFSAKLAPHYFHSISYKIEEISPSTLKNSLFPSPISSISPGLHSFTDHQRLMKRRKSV
# hERG protect = hERG (human) protection from proarrhythmic block. Q12809. CHO-hERG, FluxOR thallium flux, dofetilide IC70 present. activation (rescue from dofetilide block), less the hit threshold, % at 10 µM. 0.51% of 310,000 active. AID 1511;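 active = activation above the mean of controls blocked by dofetilide plus 5 SD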;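 note: thallium influx through hERG after potassium depolarization seen as dye fluorescence rise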
# KCNK3 inh = human KCNK3 channel inhibition, primary screen; O14649; CHO-KCNK3 thallium flux, FluxOR fluorescence; hits give low values; B-score at 10 µM; 0.84% of 340,000 active; AID 602410;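 active = B-score under library mean minus 4 SD, starting fluorescence ratio at most library mean plus 5 SD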;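 note: more negative B-score means stronger inhibition of thallium flux through KCNK3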
# KCNQ1 inh = blocks the human KCNQ1 potassium channel; CHO-K1 KCNQ1, FluxOR thallium flux fluorescence; hits give high values; B-score at 10 µM; 1.3% of 310,000 active; AID 2642;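 active = compounds whose thallium flux B-score, printed positive for inhibition, exceeds three library SD while starting fluorescence stays within three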;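 note: channel opened by potassium depolarization with thallium stimulus after 20 min compound exposure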
# KCNQ1 pot = human KCNQ1 channel potentiation or activation; P51787; CHO-K1 KCNQ1, thallium flux FluxOR fluorescence; hits give high values; B-score at 10 µM; 0.35% of 310,000 active; AID 2648;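 active = fluorescence ratio B-score, a plate-corrected score, at least three library SD, with initial intensity B-score within 5 SD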
#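 System: Stable KCNQ1 CHO-K1 line | Incubation: 90 min dye loading and 20 min compound exposure, both at room temperature | Measure: Ratio B score | Medium: Assay buffer for compound exposure, DMSO matched across wells | Compound dosing: Single-concentration screen | Probe or stimulus: K+/Tl+ depolarizing stimulus | Measured by: Kinetic FluxOR fluorescence, 10 s baseline plus 110 s post-stimulus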
# KCNK3 confirm = confirmation of human KCNK3 two-pore domain potassium channel inhibitors | shares compounds with KCNK3 inh | CHO-KCNK3 thallium flux, FluxOR fluorescence; 0% buffer, 100% carvedilol maximal block | ratio percent of control, % at 10 µM | 99% of 2,400 active;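 active = ratio percent of control, averaged over triplicates, above buffer control mean plus 5 SD, cut at about 64% in these data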;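 note: ratio is the fluorescence rise from min to max over baseline after thallium stimulus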
# KCNK3 noninduced = counter-screen for KCNK3 inhibitors: effect in non-induced cells; shares compounds with KCNK3 inh; non-induced KCNK3 parental cells, FluxOR thallium flux; hits give low values; thallium flux ratio (lower = more inhibition) at 10 µM; 40% of 2,400 active; AID 651747;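 active = thallium flux ratio, averaged over three wells, more than 5 SD below the buffer control mean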;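 note: host cells are CHO cells without KCNK3 induction; ratio is peak minus trough fluorescence over baseline then normalized to buffer controls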
# Starred values were filed as active, the others as inactive; i = inactive; / = no result shown.
SMILES,KCNK9 inh,hERG protect,KCNK3 inh,KCNQ1 inh,KCNQ1 pot,KCNK3 confirm,KCNK3 noninduced
O=C(c1cc(-c2cccc(O)c2)on1)N1CCCCCC1,i,-2,-11*,i,i,68*,i
COc1ccc(C(=O)CSC2=C(C#N)C3(CCCCC3)C(C#N)=C(N)N2)cc1,i,-22,-10*,i,i,112*,0.12*
CC1=C(C(=O)Nc2cccc(C(=O)NC3CCCC(C)C3C)c2)SCCO1 (stereo not drawn),i,-11,-9.3*,i,i,97*,i
COc1ccc(NC(=O)N(C)C[C@H]2Oc3ccc(NC(=O)C4CC4)cc3CC(=O)N([C@@H](C)CO)C[C@@H]2C)cc1,/,/,i,/,/,/,/
Cc1ccn(CCC(=O)N2CCc3ccccc32)n1,i,-9,i,i,i,/,/
CCOC(=O)CNC(=O)C1c2ccccc2Oc2ccccc21,i,-8,-12*,i,i,50*,i
Cc1nn2c(NC(C)C)c3c(nc2c1-c1ccccc1)CCC3,i,-12,-8.9*,i,i,94*,i
O=C(CSc1nc2ccccc2c(=O)n1-c1ccccc1)N/N=C/C=C/c1ccccc1[N+](=O)[O-],i,-16,-9.1*,i,i,100*,i
CN(Cc1cn(C)nc1-c1ccc(Oc2ccccc2)cc1)Cc1cnc2ccccn12,-7*,-36,-9.4*,7*,i,131*,0.13*
C/C(=N\Nc1ccc([N+](=O)[O-])cc1[N+](=O)[O-])C(C)C(C)C (stereo not drawn),i,-8,-9.2*,8*,i,93*,0.14*
COc1ccc(Cl)cc1NC(=O)CN(C)C1CCCCC1,i,-9,i,i,i,/,/
Cc1nc(Nc2ccc3c(c2)OCCO3)c2oc3ccccc3c2n1,i,-13,i,i,i,/,/
Cc1nc(N2CCN(C)CC2)c2c(C)c(C(=O)Nc3ccc(F)cc3)sc2n1,i,-4,i,i,i,/,/
Cc1ccc(C(=O)OCCOc2cccc(Cl)c2)cc1S(=O)(=O)N1CCOCC1,i,-8,-12*,i,i,94*,0.15*
Cc1nn(-c2ccccc2)c(C)c1/C=N/NC(=O)c1cc(-c2ccc(Cl)s2)[nH]n1,i,-27,-12*,i,i,131*,i
OC1CCN(c2c3c(nc4cc(-c5cccc(F)c5)nn24)CCCC3)CC1,i,-4,-8.9*,i,i,122*,i
O=C1CC(=O)N(CCNc2ncc(C(F)(F)F)cc2Cl)C(=O)N1,i,-6,i,i,i,/,/
O=C(CCSc1nnc(-c2ccccc2)o1)N1CCOCC1,i,-3,i,i,i,/,/
COc1ccc(C)cc1-n1c(SCC(=O)Nc2cc(C)on2)nc2sc(C)c(C)c2c1=O,i,-8,-11*,i,i,128*,i
O=C(N/N=C/c1cccc(Oc2ccccc2)c1)c1ccccc1Br,i,1,-12*,i,i,91*,i
Cc1nc(N)nc(N)c1-c1ccc([N+](=O)[O-])cc1,/,/,i,/,/,/,/
CC(C)C[C@@H](CN1CCC[C@@H]1CN1C(=O)C(=O)NC[C@@H]1Cc1ccccc1)N1C[C@H](Cc2ccccc2)N(CC2CCCCCC2)C(=O)C1=O,/,/,i,/,/,/,/
O=C(NCCNCCO)C1(C(F)(F)F)C/C(=C\Cc2ccccc2)CCCO1 (stereo not drawn),i,-8,i,i,i,/,/
CCn1c(-c2csc3c2CCC(C)C3)n[nH]c1=S (stereo not drawn),i,-4,i,i,i,/,/
COc1cccc(-c2nc3ccc(C(=O)NC(C)Cc4cccnc4)cc3o2)c1 (stereo not drawn),i,-16,i,i,i,/,/
SMILES,KCNK9 inh,hERG protect,KCNK3 inh,KCNQ1 inh,KCNQ1 pot,KCNK3 confirm,KCNK3 noninduced
Cc1ccc(SCc2nc(-c3ccccc3)no2)cc1,i,-6,i,i,i,/,/
CC1(c2ccccc2)NC(=O)N(CC(=O)Nc2ccccc2N2CCCC2)C1=O (stereo not drawn),i,-11,i,i,i,/,/
CCc1ccc(NC(=O)NC2CCCCCCC2)cc1,i,-7,-9.4*,i,i,125*,0.12*
O=C(N/N=C/c1cc(Cl)c(O)c(Cl)c1)c1cc2c(ccc3ccccc32)o1,i,-28,-11*,12*,i,101*,0.15*
CCOC(=O)N1CCN(C(=O)COC(=O)CSc2ccc([N+](=O)[O-])cc2)CC1,i,-14,i,i,i,/,/
c1ccc(CNc2nc(N3CCN(Cc4ccccc4)CC3)nc3ccccc23)cc1,i,-28,-10*,12*,i,113*,i
CC(Oc1ccccc1)c1ccnn1S(=O)(=O)c1ccccc1 (stereo not drawn),i,-5,i,i,i,/,/
OCCNCc1cccc(-c2ccccc2)c1O,/,/,i,/,/,/,/
Cc1cc(C(=O)Cn2nnc3ccccc3c2=O)c(C)n1Cc1cccs1,i,-2,-9.1*,i,i,111*,i
O=C1C=CC(=O)N1CCCCCCCCCCN1C(=O)C=CC1=O,/,/,i,/,/,/,/
O=C(c1ccccc1)c1ccc(Sc2ccc([N+](=O)[O-])cc2)cc1,i,-20,-8.8*,i,i,115*,0.15*
CCOC(=O)c1cc(-c2ccccc2)sc1NC(=O)C(C)C,i,-7,i,i,i,/,/
CC(=O)Nc1cc(C(=O)OC(C(=O)c2ccccc2)c2ccccc2)ccc1C (stereo not drawn),i,-19,-10*,i,i,79*,i
COc1ccccc1-n1cnc2c(c1=O)c1nc3ccccc3nc1n2-c1ccc(C)cc1,i,-12,i,i,i,/,/
O=C1c2cc(Cl)ccc2-c2c(O)cc(Cl)cc21,/,/,i,/,/,/,/
CC(=NNC(=O)CSCC(=O)NN=C(C)c1ccccc1)c1ccccc1,/,/,i,/,/,/,/
CC(=O)c1cccc(NC(=O)C(C)OC(=O)C2CCC2)c1 (stereo not drawn),i,-4,i,i,i,/,/
CCOc1ccc(C2C(C#N)=C(N)Oc3cc(O)ccc32)cc1OCC (stereo not drawn),i,-6,-9.3*,i,i,99*,i
CCOc1ccc(S(=O)(=O)N2CCN(C(=O)c3cc4ccccc4o3)CC2)cc1,/,/,i,/,/,/,/
CC(=O)c1c(C)[nH]c(C(=O)Nc2ccc(Cl)c(S(=O)(=O)N(C)C)c2)c1C,i,-35,-11*,i,i,103*,i
N#CCCn1cc(CNC2CCC(O)CC2)c2ccccc21 (stereo not drawn),i,-13,i,i,i,/,/
Cc1[nH]c(=O)nc(NN=Cc2ccc(Cl)cc2)c1C(=O)Nc1ccc(Cl)cc1,/,/,i,/,/,/,/
